Test results: ChEMBL document CHEMBL1141770, “Antineoplastic agents. 515. Synthesis of human cancer cell growth inhibitors derived from 3,4-methylenedioxy-5,4'-dimethoxy-3'-amino-Z-stilbene” (J Nat Prod, 2005)
Converted amounts (≈) assume the structure as drawn.

Key:
P388 = experiment: Cytotoxicity against mouse P388 cells by sulforhodamine B method; type: functional
Procedure, shortened: (§1)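 Sulforhodamine B assay, with growth inhibition read as reduced formation of cellular protein.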

BXPC-3 = experiment: Growth inhibition of human BxPC3 cells by sulforhodamine B method; type: functional; procedure, shortened: as §1
SF-295 = experiment: Growth inhibition of human SF295 cells by sulforhodamine B method; type: functional; procedure, shortened: as §1
NCI-H460 = experiment: Growth inhibition of human NCI-H460 cells by sulforhodamine B method; type: functional; procedure, shortened: as §1
DU-145 = experiment: Growth inhibition of human DU145 cells by sulforhodamine B method; type: functional; procedure, shortened: as §1
Cryptococcus neoformans = experiment: Antimicrobial activity against Cryptococcus neoformans ATCC 90112 by broth microdilution assay; type: functional
Procedure, shortened: (§2)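 Broth microdilution following NCCLS standards: M7-A5 for aerobic bacteria and M27-A2 for yeasts. Each assay was repeated at least twice on separate days.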

MCF7 [1] = experiment: Growth inhibition of human MCF7 after 48 hrs by sulforhodamine B method; type: functional, cell-based; conditions: MCF7, 48 h; procedure, shortened: as §1
Bos taurus [2] = species on record: Bos taurus; experiment: Displacement of [3H]vinblastine from bovine tubulin at 10 uM
Procedure, shortened: (§3)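 Bovine brain tubulin at 0.5 mg/mL (5.0 µM) with 5 µM [3H]vinblastine and inhibitor as stated, in 0.5 mM MgCl2, 0.1 M MES pH 6.9 and 4% (v/v) DMSO. Incubated 30 min at 20–22 °C. Bound label separated by centrifugal gel filtration on syringe columns at 2,000 rpm; result is % inhibition ± SD.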

Bos taurus [3] = species on record: Bos taurus; experiment: Displacement of [3H]colchicine from bovine tubulin at 2 uM
Procedure, shortened: (§4)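 Bovine brain tubulin at 0.1 mg/mL (1.0 µM) incubated with 5.0 µM [3H]colchicine and inhibitor at the stated concentration. Read-out is inhibition of radiolabel binding to tubulin, in % ± SD.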

Bos taurus [4] = species on record: Bos taurus; experiment: Displacement of [3H]vinblastine from bovine tubulin at 80 uM; procedure, shortened: as §3
Enterococcus faecalis = experiment: Antimicrobial activity against Enterococcus faecalis ATCC 29212 by broth microdilution assay; type: functional; procedure, shortened: as §2
[5] = Solubility in water; type: physicochemical
Neisseria gonorrhoeae = experiment: Antimicrobial activity against Neisseria gonorrhoeae ATCC 49226 by broth microdilution assay; type: functional
Procedure, shortened: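 Screened by broth microdilution following NCCLS guidelines for bacteria grown aerobically. Each assay was repeated at least twice, on separate days.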

Streptococcus pneumoniae = experiment: Antimicrobial activity against Streptococcus pneumoniae ATCC 6303 by broth microdilution assay; type: functional; procedure, shortened: as §2
[6] = Inhibition of bovine brain tubulin assembly; parameters: species or system Bos taurus
Procedure, shortened: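 Bovine brain tubulin at 1.0 mg/mL (10 µM) assembled with varying inhibitor concentrations. IC50 reported in µM ± SD.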

Bos taurus [7] = species on record: Bos taurus; experiment: Displacement of [3H]colchicine from bovine tubulin at 50 uM; procedure, shortened: as §4
MCF7 [8] = experiment: Increase in mitotic index in human MCF7 cells at 10 times the IC50 concentration after 16 hrs; type: functional
Procedure, shortened: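 MCF-7 cells grown with drug for 16 h, then DNA stain added. Result is the percentage of cells in mitosis.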

Compound: COc1ccc(/C=C\c2cc(OC)c3c(c2)OCO3)cc1NC(=O)[C@H](C)[C@@H](OC)[C@@H]1CCCN1C(=O)OC(C)(C)C
- GI50 (P388): 0.225 µg/mL (≈ 0.396 µM)
- GI50 (BXPC-3): 0.58 µg/mL (≈ 1.02 µM)
- GI50 (SF-295): 0.53 µg/mL (≈ 0.932 µM)
- GI50 (NCI-H460): 0.75 µg/mL (≈ 1.32 µM)
- GI50 (DU-145): 1.9 µg/mL (≈ 3.34 µM)
- MIC (Cryptococcus neoformans): 64 µg/mL (≈ 113 µM)
- GI50 (MCF7 [1]): 0.38 µg/mL (≈ 0.668 µM)

Compound: CC[C@H](C)[C@@H]([C@@H](CC(=O)N1CCC[C@H]1[C@H](OC)[C@@H](C)C(=O)N[C@@H](Cc1ccccc1)c1nccs1)OC)N(C)C(=O)[C@@H](NC(=O)[C@H](C(C)C)N(C)C)C(C)C [DOLASTATIN-10]
- Activity (Bos taurus [2]): 96%

Compound: COc1ccc(/C=C\c2cc(OC)c(OC)c(OC)c2)cc1O [COMBRETASTATIN A4]
- Activity (Bos taurus [3]): 98%
- Activity (Bos taurus [2]): 0%
- Activity (Bos taurus [4]): 0%

Compound: COc1ccc(/C=C\c2cc(OC)c3c(c2)OCO3)cc1NC(=O)[C@H](Cc1ccc(OC(C)(C)C)cc1)NC(=O)OCc1ccccc1
- GI50 (P388): 0.38 µg/mL (≈ 0.582 µM)
- GI50 (BXPC-3): 0.049 µg/mL (≈ 0.0751 µM)
- GI50 (SF-295): 0.44 µg/mL (≈ 0.674 µM)
- GI50 (NCI-H460): 0.41 µg/mL (≈ 0.628 µM)
- GI50 (DU-145): 0.39 µg/mL (≈ 0.597 µM)
- GI50 (MCF7 [1]): 0.36 µg/mL (≈ 0.552 µM)

Compound: COc1ccc(/C=C\c2cc(OC)c3c(c2)OCO3)cc1NC(=O)[C@H](Cc1ccc(OP(=O)(OCc2ccccc2)OCc2ccccc2)cc1)NC(=O)OCc1ccccc1
- GI50 (P388): 0.133 µg/mL (≈ 0.155 µM)
- GI50 (BXPC-3): > 10 µg/mL
- GI50 (SF-295): > 10 µg/mL
- GI50 (NCI-H460): > 10 µg/mL
- GI50 (DU-145): > 10 µg/mL
- MIC (Enterococcus faecalis): 64 µg/mL (≈ 74.7 µM)
- GI50 (MCF7 [1]): > 10 µg/mL

Compound: COc1ccc(/C=C\c2cc(OC)c3c(c2)OCO3)cc1NC(=O)[C@@H](N)CC(=O)[O-].[Na+]
- GI50 (P388): 0.361 µg/mL
- GI50 (BXPC-3): 0.38 µg/mL
- GI50 (SF-295): 0.25 µg/mL
- GI50 (NCI-H460): 0.3 µg/mL
- GI50 (DU-145): 0.33 µg/mL
- GI50 (MCF7 [1]): 0.51 µg/mL
- solubility [5]: < 100 µg/mL

Compound: COc1ccc(/C=C\c2cc(OC)c3c(c2)OCO3)cc1NC(=O)[C@H](C)[C@@H](OC)[C@@H]1CCCN1.O=C(O)C(F)(F)F
- GI50 (P388): 0.0263 µg/mL
- GI50 (BXPC-3): 0.23 µg/mL
- GI50 (SF-295): 0.054 µg/mL
- GI50 (NCI-H460): 0.062 µg/mL
- GI50 (DU-145): 0.26 µg/mL
- MIC (Cryptococcus neoformans): 64 µg/mL
- MIC (Neisseria gonorrhoeae): 16 µg/mL
- MIC (Streptococcus pneumoniae): 8 µg/mL
- MIC (Enterococcus faecalis): 32 µg/mL
- GI50 (MCF7 [1]): 0.07 µg/mL

Compound: COc1ccc(/C=C\c2cc(OC)c3c(c2)OCO3)cc1NC(=O)[C@H](CC(=O)OC(C)(C)C)NC(=O)OC(C)(C)C
- GI50 (P388): 0.385 µg/mL (≈ 0.675 µM)
- GI50 (BXPC-3): 3.4 µg/mL (≈ 5.96 µM)
- GI50 (SF-295): 2.4 µg/mL (≈ 4.21 µM)
- GI50 (NCI-H460): 1.7 µg/mL (≈ 2.98 µM)
- GI50 (DU-145): 2.3 µg/mL (≈ 4.03 µM)
- GI50 (MCF7 [1]): 3 µg/mL (≈ 5.26 µM)

Compound: CC[C@H](C)[C@@H]([C@@H](CC(=O)N1CCC[C@H]1[C@H](OC)[C@@H](C)C(=O)Nc1cc(/C=C\c2cc(OC)c3c(c2)OCO3)ccc1OC)OC)N(C)C(=O)[C@@H](NC(=O)[C@H](C(C)C)N(C)C)C(C)C
- GI50 (P388): < 0.01 µg/mL
- GI50 (BXPC-3): 0.048 µg/mL (≈ 0.0545 µM)
- GI50 (SF-295): 0.0031 µg/mL (≈ 0.00352 µM)
- GI50 (NCI-H460): 0.025 µg/mL (≈ 0.0284 µM)
- GI50 (DU-145): 0.02 µg/mL (≈ 0.0227 µM)
- IC50 [6]: 1300 nM
- Activity (Bos taurus [7]): 30%
- Activity (Bos taurus [2]): 48%
- Activity (Bos taurus [4]): 87%
- GI50 (MCF7 [1]): 0.032 µg/mL (≈ 0.0364 µM)
- Activity (MCF7 [8]): 57%

Compound: CC[C@H](C)[C@@H]([C@@H](CC(=O)N1CCC[C@H]1[C@H](OC)[C@@H](C)C(=O)O)OC)N(C)C(=O)[C@@H](NC(=O)[C@H](C(C)C)N(C)C)C(C)C
- Activity (Bos taurus [7]): 5.2%
- Activity (Bos taurus [4]): 87%

Compound: COc1ccc(/C=C\c2cc(OC)c3c(c2)OCO3)cc1NC(=O)[C@@H](N)Cc1ccc(OP(=O)(O)O)cc1
- GI50 (P388): > 10 µg/mL
- GI50 (BXPC-3): > 1 µg/mL
- GI50 (SF-295): > 1 µg/mL
- GI50 (NCI-H460): > 1 µg/mL
- GI50 (DU-145): > 1 µg/mL
- MIC (Neisseria gonorrhoeae): 0.125 µg/mL (≈ 0.23 µM)
- MIC (Enterococcus faecalis): 16 µg/mL (≈ 29.5 µM)
- GI50 (MCF7 [1]): > 1 µg/mL

Compound: COc1ccc(/C=C\c2cc(OC)c3c(c2)OCO3)cc1NC(=O)[C@H](Cc1ccc(OP(=O)([O-])O)cc1)NP(=O)(O)O.[Na+]
- GI50 (P388): 0.27 µg/mL
- GI50 (BXPC-3): 18.6 µg/mL
- GI50 (SF-295): > 1 µg/mL
- GI50 (NCI-H460): > 1 µg/mL
- GI50 (DU-145): > 1 µg/mL
- MIC (Neisseria gonorrhoeae): 4 µg/mL
- GI50 (MCF7 [1]): 1.3 µg/mL

Compound: COc1ccc(/C=C\c2cc(OC)c3c(c2)OCO3)cc1NC(=O)[C@H](Cc1ccc(OP(=O)(OCc2ccccc2)OCc2ccccc2)cc1)NP(=O)(OCc1ccccc1)OCc1ccccc1
- GI50 (P388): 10 µg/mL (≈ 10.2 µM)

Compound: COc1ccc(/C=C\c2cc(OC)c3c(c2)OCO3)cc1N
- Activity (Bos taurus [3]): 85%
- Activity (Bos taurus [2]): 0%
- Activity (Bos taurus [4]): 0%

Compound: COc1ccc(/C=C\c2cc(OC)c3c(c2)OCO3)cc1NC(=O)[C@@H](N)Cc1ccc(O)cc1.Cl
- GI50 (P388): 0.0329 µg/mL
- GI50 (BXPC-3): 0.064 µg/mL
- GI50 (SF-295): 0.064 µg/mL
- GI50 (NCI-H460): 0.096 µg/mL
- GI50 (DU-145): 0.08 µg/mL
- GI50 (MCF7 [1]): 0.041 µg/mL
- solubility [5]: < 100 µg/mL
